KLK5 inh – inhibitors of human kallikrein 5; actives 0.59% (n = 210,000); recombinant hK5, fluorogenic AMC substrate cleavage; inhibition, % at 5 µM;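 active means inhibition of 40% or more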;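 further: 0% = enzyme controls without compound and 100% = no-enzyme blanks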
FXIa inh – blocks human coagulation factor XIa protease activity | purified FXIa, Boc-Glu-Ala-Arg-AMC fluorogenic substrate | AID 798 | inhibition, % at 5 µM | actives 0.14% (n = 220,000) | P03951;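 active means inhibition of at least 40%; inactive means inhibition below 40%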;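 further: fluorescence of freed AMC excited at 355 nm; 0% = enzyme without compound and 100% = no enzyme blank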
Calpain2 inh – calpain II (pig) inhibition. purified calpain II, fluorogenic peptide substrate, 30 min. inhibition, % at 16 µM. actives 0.37% (n = 220,000). AID 1236;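 active means inhibition above about 50%, limit read from the data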
thrombin 1536 – inhibitors of human thrombin. inhibition, % at 5 µM. actives 0.26% (n = 220,000). P00734. alpha-thrombin, Boc-VPR-AMC fluorogenic substrate cleavage. AID 1046;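 active means inhibition at or above 40%; inactive means inhibition below 40%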;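 further: 0% = enzyme with no compound and 100% = wells without enzyme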
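Test system: human alpha-thrombin; medium: pH 7.5 Tris-saline with Tween 20; times: reaction at room temperature; signal: AMC fluorescence at 355 nm excitation and 460 nm emission; also added: Boc-VPR-AMC substrate, 15 µM final; dosing: one concentration per compound, 5 µM, with 0.2% DMSO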
Furin inhibitor – inhibitors of human furin; P09958; purified furin, fluorogenic substrate cleavage; inhibition, % at 20 µM or 30 µM; actives 0.061% (n = 220,000); AID 463115; in the data active means inhibition above about 25%
FXIIa inh 1536 – blocks human coagulation factor XIIa protease activity; actives 0.3% (n = 220,000); purified FXIIa, Boc-QGR-AMC fluorogenic substrate, 2 h; inhibition, % at 5 µM; in the data active means inhibition above about 40%;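 further: 0% = enzyme with no compound and 100% = blank without enzyme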
Target sequence (P00748 20-372 limits assumed): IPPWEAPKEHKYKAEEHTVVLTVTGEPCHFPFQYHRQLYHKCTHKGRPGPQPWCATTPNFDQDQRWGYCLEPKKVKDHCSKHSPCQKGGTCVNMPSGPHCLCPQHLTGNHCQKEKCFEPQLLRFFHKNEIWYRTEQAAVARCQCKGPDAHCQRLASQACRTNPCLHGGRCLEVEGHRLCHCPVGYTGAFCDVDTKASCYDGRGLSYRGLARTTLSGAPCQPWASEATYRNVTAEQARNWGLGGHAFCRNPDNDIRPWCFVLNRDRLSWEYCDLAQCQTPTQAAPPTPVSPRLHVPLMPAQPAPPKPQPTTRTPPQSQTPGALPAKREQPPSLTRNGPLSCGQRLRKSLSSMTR
Target sequence (P00748 373-615 limits assumed): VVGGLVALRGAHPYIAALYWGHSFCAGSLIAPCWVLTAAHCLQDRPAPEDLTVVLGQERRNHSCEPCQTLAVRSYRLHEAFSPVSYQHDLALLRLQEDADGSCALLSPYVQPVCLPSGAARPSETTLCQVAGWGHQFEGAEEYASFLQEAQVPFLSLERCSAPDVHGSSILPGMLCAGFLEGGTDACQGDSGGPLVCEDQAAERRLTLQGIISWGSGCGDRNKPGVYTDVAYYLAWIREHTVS
* hit, by the source's call. This is a sample that favours compounds with a hit; in the whole collection about 1.4% have one here.

For O=C(Nc1cccc(-c2nnn(CC(=O)N3CCc4ccccc4C3)n2)c1)C1CCC1 the results were KLK5 inh -23, FXIa inh -2, Calpain2 inh -46, thrombin 1536 -3, Furin inhibitor -11 and FXIIa inh 1536 4.
`COc1cccc(-c2nc3ccccc3c(=O)o2)c1` gave KLK5 inh 31, FXIa inh -5, Calpain2 inh 1, thrombin 1536 65*, Furin inhibitor -20 and FXIIa inh 1536 21.
For CN(C)CCNc1ncnc2c1sc1nc(-c3ccccc3)c3c(c12)CCCC3 the results were KLK5 inh 18, FXIa inh 25, Calpain2 inh 3, thrombin 1536 17, Furin inhibitor -3 and FXIIa inh 1536 42*.
Screening O=Cc1ccccc1Oc1ccccc1 returned KLK5 inh 3, FXIa inh -7, Calpain2 inh 14, thrombin 1536 -4, Furin inhibitor -22 and FXIIa inh 1536 -9.
Screening Cc1ccc(C(=O)OCC(=O)c2ccc(Cl)s2)s1 returned KLK5 inh 0, FXIa inh 2, Calpain2 inh -5, thrombin 1536 -5, Furin inhibitor -22 and FXIIa inh 1536 2.
For CN(C)C(=O)CSC1c2ccccc2C(=O)N1c1ccccc1 (centres undefined) the results were KLK5 inh 78*, FXIa inh 3, Calpain2 inh 16, thrombin 1536 7, Furin inhibitor -18 and FXIIa inh 1536 11.
O=S(=O)(c1ccccc1)c1cnn(-c2ccccc2)c1-c1ccc(F)cc1 was read as KLK5 inh 2, FXIa inh 0, Calpain2 inh -9, thrombin 1536 -17, Furin inhibitor -14 and FXIIa inh 1536 -7.
`Cc1cccc(Cn2cnc3c(NS(C)(=O)=O)c(C)c(C)cc32)c1` gave KLK5 inh 57*, FXIa inh 0, Calpain2 inh 6, thrombin 1536 1, Furin inhibitor -10 and FXIIa inh 1536 13.
CCCNc1cc(=O)n(C)c(=O)n1C was read as KLK5 inh 5, FXIa inh -12, Calpain2 inh 11, thrombin 1536 -7, Furin inhibitor -26 and FXIIa inh 1536 -7.
Screening O=C(c1cccs1)n1nc(-c2ccccc2)nc1NCc1ccco1 returned KLK5 inh 2, FXIa inh -4, Calpain2 inh -3, thrombin 1536 10, Furin inhibitor -9 and FXIIa inh 1536 3.
For CN(C)c1cccc(C(=O)OCC(=O)Nc2ccccc2-c2ccccc2)c1 the results were KLK5 inh -6, FXIa inh -6, Calpain2 inh -13, thrombin 1536 -12, Furin inhibitor -11 and FXIIa inh 1536 7.
O=C(N/N=C/c1cc([N+](=O)[O-])ccc1O)c1cccc2cc[nH]c12 was read as KLK5 inh 60*, FXIa inh -9, Calpain2 inh 16, thrombin 1536 13, Furin inhibitor 10 and FXIIa inh 1536 19.
CN(C)S(=O)(=O)Oc1ccsc1C(=O)Nc1ccc(Cl)c(Cl)c1 was read as KLK5 inh 3, FXIa inh 13, Calpain2 inh 30, thrombin 1536 -2, Furin inhibitor -16 and FXIIa inh 1536 42*.
`CC(=O)n1nc(-c2cccc(C)c2)nc1SCC(=O)Nc1ccccc1` gave KLK5 inh -6, FXIa inh -1, Calpain2 inh -12, thrombin 1536 77*, Furin inhibitor -20 and FXIIa inh 1536 13.
`CCc1nc2oc3cc(OC)ccc3c(=O)c2c(=O)n1Cc1ccccc1` gave KLK5 inh 48*, FXIa inh 7, Calpain2 inh -2, thrombin 1536 25, Furin inhibitor -19 and FXIIa inh 1536 27.
Cc1ccc(C(=O)C(=O)c2ccc(C)c(N)c2)cc1N was read as KLK5 inh 26, FXIa inh 53*, Calpain2 inh 11, thrombin 1536 14, Furin inhibitor 1 and FXIIa inh 1536 40*.
O=C(NCc1ccccn1)c1cn(-c2ccccc2)nc1-c1ccc(Cl)cc1 was read as KLK5 inh 21, FXIa inh -9, Calpain2 inh 15, thrombin 1536 58*, Furin inhibitor -12 and FXIIa inh 1536 -4.
`O=C(Nc1ccc2c(c1)oc1ccccc12)N1CCOCC1` gave KLK5 inh -13, FXIa inh 42*, Calpain2 inh 16, thrombin 1536 3, Furin inhibitor -29 and FXIIa inh 1536 13.
`O=C(CSc1nc(-c2ccc(F)cc2)nc2c1Cc1ccccc1O2)Nc1ccc(C(=O)O)cc1` gave KLK5 inh -4, FXIa inh 1, Calpain2 inh 79*, thrombin 1536 -1, Furin inhibitor -24 and FXIIa inh 1536 9.
`COc1ccc2ncc(OC(C)=O)cc2c1` gave KLK5 inh -21, FXIa inh 8, Calpain2 inh -39, thrombin 1536 40*, Furin inhibitor -18 and FXIIa inh 1536 15.
Screening CCOC(=O)N1CCC(n2c(SCC(=O)NCCC3=CCCCC3)nc3ccccc3c2=O)CC1 returned KLK5 inh -18, FXIa inh -4, Calpain2 inh 1, thrombin 1536 -4, Furin inhibitor 1 and FXIIa inh 1536 6.
`O=C1NC(=S)S/C1=C\c1ccc(SCc2ccccc2)o1` gave KLK5 inh -66, FXIa inh 8, Calpain2 inh 39, thrombin 1536 2, Furin inhibitor -20 and FXIIa inh 1536 8.
Screening COc1ccc(Cn2nc(-c3ccccc3)c(N3CCCCC3)cc2=O)cc1 returned KLK5 inh -2, FXIa inh -3, Calpain2 inh 72*, thrombin 1536 -9, Furin inhibitor -2 and FXIIa inh 1536 4.
`CNC(=O)COC(=O)c1ccc(Cl)c(S(=O)(=O)N2CCCC2)c1` gave KLK5 inh -2, FXIa inh 4, Calpain2 inh -25, Furin inhibitor -28 and FXIIa inh 1536 4.
Screening CC(C)C[C@H](NC(=O)c1nc[nH]c1C(=O)NCc1ccccc1)C(=O)OC(C)(C)C returned KLK5 inh 2, FXIa inh -1, Calpain2 inh 60*, thrombin 1536 -4, Furin inhibitor -4 and FXIIa inh 1536 9.
For CC1CCN(Cc2cnc(Cl)s2)CC1 the results were KLK5 inh -13, FXIa inh -14, Calpain2 inh 51*, thrombin 1536 8, Furin inhibitor -23 and FXIIa inh 1536 -3.
Cc1ccc(NC(=S)N(N)CCO)cc1 was read as KLK5 inh 4, FXIa inh 1, Calpain2 inh -26, thrombin 1536 9, Furin inhibitor -26 and FXIIa inh 1536 12.

Compound activity as filed in PubChem BioAssay.
